According to ChEMBL document CHEMBL4020800, “The design, synthesis, and anti-inflammatory evaluation of a drug-like library based on the natural product valerenic acid” (Bioorg Med Chem Lett, 2017):
Calls of active or inactive are those of the source. No cut-off for these calls is given here.

What was measured:
PBMC = assay: Antiinflammatory activity in human PBMC assessed as inhibition of LPS-induced TNF-alpha production after 16 hrs by AlphaLisa assay; assay type: functional, cell-based
[1] = Cytotoxicity against primary human […] keratinocytes assessed as inhibition of cell viability at 10 uM preincubated for 2 hrs followed by cytokine addition measured after 72 hrs by PrestoBlue staining based fluorescence assay relative to control; design: species or system Keratinocyte; details: read-out: Imax
Keratinocyte [2] = assay: Antiinflammatory activity in primary human […] keratinocytes assessed as inhibition of IL-17A/TNF-alpha induced IL-8 production at 10 uM preincubated for 2 hrs followed by cytokine addition measured after 72 hrs by HTRF assay relative to control; assay type: functional
Keratinocyte [3] = assay: Cytotoxicity against primary human […] keratinocytes assessed as inhibition of cell viability preincubated for 2 hrs followed by cytokine addition measured after 72 hrs by PrestoBlue staining based fluorescence assay
Method in brief: (§1)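 Primary human keratinocytes were stimulated with IL-17, and the inflammatory response was read as increased IL-8 secretion. Cell viability was measured in the same cells as a secondary readout to separate specific inhibition from cytotoxicity. Betamethasone served as the assay control. Maximal inhibition of IL-8 release or of viability was recorded alongside IC50 where calculated.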

Keratinocyte [4] = assay: Antiinflammatory activity in primary human […] keratinocytes assessed as inhibition of IL-17A/TNF-alpha induced IL-8 production preincubated for 2 hrs followed by cytokine addition measured after 72 hrs by HTRF assay; assay type: functional, cell-based; method in brief: as §1
[5] = Homo sapiens, Keratinocyte, read-out: IC50

| SMILES | inhibition (PBMC) | inhibition at 72 h, 10 µM [1] [%] | Imax (Keratinocyte [2]) [%] | IC50 (Keratinocyte [3]; keratinocyte) | IC50 (Keratinocyte [4]; keratinocyte) | IC50 (Keratinocyte [3]; [5]) [µM] | IC50 (Keratinocyte [4]; [5]) [µM] |
| --- | --- | --- | --- | --- | --- | --- | --- |
| CC1=C2[C@H](/C=C(\C)C(=O)O)CC[C@@H](C)[C@H]2CC1 [VALERENIC ACID] | inactive | 15 | 4 | Not Active |  |  |  |
| CC1=C2[C@H](/C=C(\C)C(=O)NCCC(C)C)CC[C@@H](C)[C@H]2CC1 | inactive | 9 | 22 | Not Active | Not Active |  |  |
| CC1=C2[C@H](/C=C(\C)C(=O)NCc3ccc(F)cc3)CC[C@@H](C)[C@H]2CC1 | inactive | 61 | 70 |  |  | 9.6 | 4.9 |
| CC1=C2[C@H](/C=C(\C)C(=O)NCCc3ccccc3)CC[C@@H](C)[C@H]2CC1 | inactive | 11 | 64 | Not Active |  |  | 7.5 |
| CC1=C2[C@H](/C=C(\C)C(=O)NCCc3ccccn3)CC[C@@H](C)[C@H]2CC1 | inactive | 20 | 14 | Not Active | Not Active |  |  |
| C[C@H]1C[C@H]2[C@@H]3CCC4=CC(=O)C=C[C@]4(C)[C@@]3(F)[C@@H](O)C[C@]2(C)[C@@]1(O)C(=O)CO [BETAMETHASONE] |  |  | 49 |  |  | 0.3 |  |
| CC1=C2[C@H](/C=C(\C)C(=O)NCCc3ccc(F)cc3)CC[C@@H](C)[C@H]2CC1 | inactive | 17 | 44 | Not Active | Not Active |  |  |
| CC1=C2[C@H](/C=C(\C)C(=O)NCc3cccc(F)c3)CC[C@@H](C)[C@H]2CC1 | inactive | 67 | 79 |  |  | 9.6 | 4.7 |
| CC1=C2[C@H](/C=C(\C)C(=O)NCc3ccccc3)CC[C@@H](C)[C@H]2CC1 | inactive | 72 | 84 |  |  | 9 | 2.9 |
| COCCNC(=O)/C(C)=C/[C@@H]1CC[C@@H](C)[C@H]2CCC(C)=C12 | inactive | 7 | 30 | Not Active | Not Active |  |  |
| CC1=C2[C@H](/C=C(\C)C(=O)NCCc3ccc(Br)cc3)CC[C@@H](C)[C@H]2CC1 | inactive | 24 | 60 | Not Active |  |  | 8.3 |
| CC1=C2[C@H](/C=C(\C)C(=O)NCc3ccccc3F)CC[C@@H](C)[C@H]2CC1 | inactive | 72 | 85 |  |  | 8.7 | 2.8 |
| CC1=C2[C@H](/C=C(\C)C(=O)NCCN3CCOCC3)CC[C@@H](C)[C@H]2CC1 | inactive | 12 | 17 | Not Active | Not Active |  |  |
